Test results as given in ChEMBL document CHEMBL1122650, “Synthesis and central nervous system properties of 2-[(alkoxycarbonyl)amino]-4(5)-phenyl-2-imidazolines” (J Med Chem, 1984).
The source made the active and inactive calls. The rule behind the calls is not given here.

Experiments:
[1] = HPLC capacity factor (k'); format: ADME
[2] = species: Mus musculus; assay: Evaluated for antagonism of reserpine induced hypothermia;I= Inactive; format: functional, organism-based
Outline: (§1)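 Male HLa (ICR) BR mice, 18-24 g, in groups of eight; reserpine 5 mg/kg ip given 2 h before oral test compound as aqueous solution. Rectal temperature taken hourly; 1-4-h hypothermia assessed by analysis of variance.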

[3] = species: Mus musculus; assay: Mouse behavior activity was determined; Dwk=Depressant Weak; format: functional, organism-based
Outline: (§2)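 Male Simonsen (ICR) fBR mice, 18-24 g, groups of three, given 3, 10, 30, 100, 300 or 1000 mg/kg ip as aqueous solution and observed for behavioral profile; deaths followed up to 7 days.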

[4] = species: Mus musculus; assay: Compound was evaluated for maximal electroshock antagonism (MES) against mice; Inactive; format: functional, organism-based
Outline: (§3)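 Male HLa (ICR) BR mice, groups of eight to ten, dosed ip (aqueous solution) 15 min before transcorneal electroshock (50 mA, 0.2 s). End point: abolition of tonic hind-limb extension; quantal ED50 by Litchfield-Wilcoxon.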

[5] = Lethal dose in mouse, in groups of ten; format: toxicity, organism-based; conditions: in vivo
[6] = system: Mus musculus; assay: Evaluated in vivo for reserpine hypothermia after oral administration in mouse. Minimum active dose was reported; Inactive; format: functional, organism-based; outline: as §1
[7] = species: Mus musculus; assay: Inhibition of radioactive NE [3H]norepinephrine uptake into mouse heart; format: functional
Outline: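 Mice dosed ip (aqueous solution) before iv [3H]NE; hearts removed 3 h after label, washed, weighed, dissolved in Protosol and counted as dpm per mg tissue. Dose-response from linear regression.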

[8] = species: Mus musculus; assay: Mouse behavior activity was determined;D= Depressant; format: functional, organism-based; outline: as §2
[9] = species: Mus musculus; assay: Righting ability was determined in mice before rapid rolling (unaroused); format: functional
Outline: (§4)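 Male Simonsen (ICR) fBR mice, 18-24 g, groups of ten, dosed with aqueous compound. Righting ability checked before (unaroused) and after (aroused) rapid rolling in the hand; ED50 by Litchfield-Wilcoxon method.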

[10] = species: Mus musculus; assay: Righting ability was determined in mice […] rapid rolling (aroused); format: functional; outline: as §4
[11] = species: Rattus norvegicus; assay: Inhibition of the NE [3H]Norepinephrine uptake by rat brain slices In vitro; format: functional
[12] = system: Mus musculus; assay: Reserpine hypothermia antagonism in mouse administered perorally with 5 mg/kg of reserpine 2 hour prior to test compound administration; format: functional; conditions: route oral
[13] = species: Rattus norvegicus; assay: Inhibition of the 5-HT [14C]5-HT uptake by rat brain slices In vitro; format: functional
Outline: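 Rat cerebral cortex slices, 5 mg tissue per mL Krebs-Henseleit buffer, incubated at 37 °C with [3H]NE or [14C]5-HT; blanks at 4 °C, undosed controls. Stopped after 20 min by filtration; slice radioactivity counted; IC50 from linear regression of uptake inhibition.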

[14] = species: Mus musculus; assay: Evaluated for antagonism of reserpine induced hypothermia; format: functional; outline: as §1
[15] = species: Mus musculus; assay: Compound was evaluated for maximal electroshock antagonism (MES) against mice; format: functional; outline: as §3
[16] = species: Mus musculus; assay: Mouse behavior activity was determined; S-D=Stimulant-Depressant; format: functional, organism-based; outline: as §2
[17] = species: Mus musculus; assay: Righting ability was determined in mice after rapid rolling (aroused); format: functional; outline: as §4

| SMILES | Log k' [1] | ED50 [4] | LD50 [5] [mg/kg] | Mouse behavior activity [8] | Loss of righting reflex [9] [mg/kg] | ED50 [15] [mg/kg] | further results |
| --- | --- | --- | --- | --- | --- | --- | --- |
| COC(=O)NC1=NC(c2cc(OC)cc(OC)c2)CN1 (stereo not drawn) | 0.1 | inactive | 300 |  |  |  | HYPO [2]: inactive; Mouse behavior activity [3]: Depressant - weak |
| CN1CC(c2c(Cl)cccc2Cl)N=C1N (stereo not drawn) |  | inactive |  |  |  |  |  |
| COC(=O)NC1=NCC2(CCc3ccccc32)N1C (stereo not drawn) | 0.48 | inactive | 300 |  |  |  | Mouse behavior activity [3]: Depressant Weak; ED50 [6]: inactive |
| CCOC(=O)NC1=NC(c2ccccc2Cl)CN1C (stereo not drawn) | 0.82 |  | 200 | Depressant | 30 | 28 | ED50 [7]: 34 mg/kg; Loss of righting reflex [10]: 64 mg/kg; IC50 [11]: 30 µM; Reserpine hypothermia [12]: 0.15 mg/kg; IC50 [13]: 150 µM; HYPO [14]: <0.5 mg/kg |
| COC(=O)NC1=NC(c2cc(C)ccc2C)CN1 (stereo not drawn) | 0.58 |  | 700 |  |  | ~100 | HYPO [2]: inactive; Mouse behavior activity [3]: Depressant - weak |
| CN(C)CCC=C1c2ccccc2COc2ccccc21 [DOXEPIN] |  |  | 50 | Depressant | 40 | 16 | Loss of righting reflex [10]: 43 mg/kg |
| COC(=O)NC1=NC(Cc2ccccc2)CN1 (stereo not drawn) | 0.12 |  |  |  |  |  |  |
| COC(=O)NC1=NC(C)(c2ccccc2)CN1 (stereo not drawn) |  | inactive |  |  |  |  |  |
| CCOC(=O)NC1=NC(c2cc(C)ccc2C)CN1 (stereo not drawn) | 0.88 | inactive |  |  |  |  |  |
| CC(C)OC(=O)NC1=NC(c2cccc(Cl)c2)CN1 (stereo not drawn) | 0.95 |  |  |  |  | 79 |  |
| CCOc1ccccc1OCC1CNCCO1 (stereo not drawn) [VILOXAZINE] |  |  | 200 |  |  | 17 | Mouse behavior activity [16]: Stimulant-Depressant |
| COC(=O)NC1=NC(c2ccccc2)CN1Cc1ccccc1 (stereo not drawn) | 1.25 |  | 200 |  |  | 100 | HYPO [2]: inactive; Mouse behavior activity [3]: Depressant Weak |
| CCCOC(=O)NC1=NC(c2ccccc2F)CN1C (stereo not drawn) | 0.87 |  |  |  |  | 23 |  |
| CCN1CC(c2ccccc2)N=C1NC(=O)OC (stereo not drawn) | 0.39 |  | 117 | Depressant | 84 | 66 |  |
| COC(=O)NC1=NC(c2cccc(OC)c2)CN1 (stereo not drawn) | -0.07 | inactive | 700 | Depressant | 182 |  | HYPO [2]: inactive; Loss of righting reflex [17]: 197 mg/kg |
| COC(=O)NC1=NC(c2ccccc2F)CN1 (stereo not drawn) |  |  | 255 | Depressant | 210 | 54 | Loss of righting reflex [17]: 234 mg/kg; HYPO [14]: <0.5 mg/kg |
| COC(=O)NC1=NC(c2cc(Cl)cc(Cl)c2)CN1C (stereo not drawn) |  |  |  |  |  | 44 |  |
| COC(=O)NC1=NC(c2ccccc2F)CN1C (stereo not drawn) | 0.14 |  | 254 |  |  | 74 | Mouse behavior activity [3]: Depressant Weak; ED50 [6]: inactive |
| COC(=O)NC1=NC(c2cccc(C)c2)CN1C (stereo not drawn) | 0.49 |  | 475 | Depressant | 90 | 89 | Loss of righting reflex [10]: 149 mg/kg |
| CCOC(=O)NC1=NC(c2cccc(C)c2C)CN1C (stereo not drawn) | 1.02 |  | 300 | Depressant | 41 | 70 | HYPO [2]: inactive; Loss of righting reflex [10]: 66 mg/kg |

| SMILES | Log k' [1] | ED50 [4] | LD50 [5] [mg/kg] | Mouse behavior activity [8] | Loss of righting reflex [9] [mg/kg] | ED50 [15] [mg/kg] | further results |
| --- | --- | --- | --- | --- | --- | --- | --- |
| COC(=O)NC1=NCC2c3ccccc3CCN12 (stereo not drawn) |  |  | 200 | Depressant |  |  |  |
| COC(=O)NC1=NC(c2ccccc2Br)CN1 (stereo not drawn) | 0.47 |  |  |  |  | 62 |  |
| COC(=O)NC1=NC(c2cc(F)ccc2F)CN1 (stereo not drawn) | -0.08 |  | > 300 |  |  | 49 | Mouse behavior activity [3]: Depressant - weak; HYPO [14]: <0.5 mg/kg |
| COC(=O)NC1=NC(c2cccc(OC)c2)CN1C (stereo not drawn) | 0.18 |  | 250 | Depressant | 100 | 128 | Loss of righting reflex [10]: 144 mg/kg; HYPO [14]: >20 mg/kg |
| CCOc1ccccc1C1CN=C(NC(=O)OC)N1 (stereo not drawn) | 0.55 | inactive | 700 | Depressant | 155 |  | HYPO [2]: inactive; Loss of righting reflex [17]: 125 mg/kg |
| CCOC(=O)NC1=NC(c2ccc(F)cc2)CN1C (stereo not drawn) | 0.48 |  | 200 |  |  | 100 | Mouse behavior activity [16]: Stimulant-Depressant; HYPO [14]: <0.5 mg/kg |
| COC(=O)NC1=NC2c3ccccc3CC2N1 (stereo not drawn) | -1.14 |  | 700 |  |  | 44 | HYPO [2]: inactive; Mouse behavior activity [3]: Depressant Weak |
| COC(=O)NC1=NCC(c2ccccc2)N1C (stereo not drawn) |  | inactive | 200 |  |  |  | Mouse behavior activity [16]: Stimulant-Depressant |
| CN1C(N)=NCC1c1cccc(Cl)c1 (stereo not drawn) |  | inactive |  |  |  |  |  |
| COC(=O)NC1=NC(c2ccc(C(C)C)cc2)CN1 (stereo not drawn) | 0.99 | inactive | 500 |  |  |  | HYPO [2]: inactive; Mouse behavior activity [3]: Depressant - weak |
| COC(=O)NC1=NC(c2ccc(C(F)(F)F)cc2)CN1 (stereo not drawn) | 0.56 | inactive | 700 |  |  |  | Mouse behavior activity [3]: Depressant - weak; HYPO [14]: >20 mg/kg; ED50 [6]: inactive |
| COC(=O)NC1=NC(c2c(Cl)cccc2Cl)CN1C (stereo not drawn) |  |  |  |  |  |  | HYPO [14]: <0.5 mg/kg |
| COC(=O)NC1=NC(c2cccc(Cl)c2)CN1C (stereo not drawn) | 0.53 |  | 300 | Depressant | 200 | 100 |  |
| COC(=O)NC1=NC(c2c(Cl)cccc2Cl)CN1 (stereo not drawn) | 0.3 | inactive | 300 |  |  |  | ED50 [7]: 14.2 mg/kg; Mouse behavior activity [3]: Depressant; IC50 [11]: > 100 µM; Reserpine hypothermia [12]: 0.15 mg/kg; IC50 [13]: > 100 µM; HYPO [14]: <0.5 mg/kg |
| COC(=O)NC1=NC(c2ccc3c(c2)OCO3)CN1 (stereo not drawn) | -0.14 | inactive | 200 |  |  |  | HYPO [2]: inactive |
| CCOC(=O)NC1=NCC2c3ccccc3CCN12 (stereo not drawn) |  |  | 200 |  |  |  | Mouse behavior activity [16]: Stimulant-Depressant; HYPO [2]: inactive |
| COC(=O)NC1=NC(c2ccccc2C)CN1C (stereo not drawn) | 0.37 |  | 200 | Depressant |  | 68 |  |
| CC(C)COC(=O)NC1=NC(c2ccccc2)CN1C (stereo not drawn) | 1.15 |  | 247 | Depressant | 41 | 70 | Loss of righting reflex [10]: 76 mg/kg; HYPO [14]: >20 mg/kg |
| COC(=O)NC1=NC(c2ccccc2-c2ccccc2)CN1 (stereo not drawn) | 1.06 |  | 200 | Depressant | 70 |  | HYPO [14]: >20 mg/kg |
| COC(=O)NC1=NCC(c2c(Cl)cccc2Cl)N1C (stereo not drawn) | 0.54 |  |  |  |  | 22 |  |
